Results gathered from unrelated publications.
Lines come from different studies, so protocols differ.
Read-out: parasite growth
Setting: promastigote

Structure (SMILES) | organism | method | time | IC50
COc1ccc([S+]([O-])c2ccc(C)cc2)c(OC)c1OC (stereo not drawn) | Leishmania braziliensis | MTT | 24 h | 67.2 µM
C[C@@H]1[C@H](O)[C@@H](C)/C=C/C=C/C=C/C=C/C=C/C=C/C=C/[C@H](O[C@@H]2O[C@H](C)[C@@H](O)[C@H](N)[C@@H]2O)C[C@@H]2O[C@](O)(C[C@@H](O)C[C@@H](O)[C@H](O)CC[C@@H](O)C[C@@H](O)CC(=O)O[C@H]1C)C[C@H](O)[C@H]2C(=O)O | Leishmania amazonensis |  | 72 h | 0.06 mg/L
C[C@@H]1[C@H](O)[C@@H](C)/C=C/C=C/C=C/C=C/C=C/C=C/C=C/[C@H](O[C@@H]2O[C@H](C)[C@@H](O)[C@H](N)[C@@H]2O)C[C@@H]2O[C@](O)(C[C@@H](O)C[C@@H](O)[C@H](O)CC[C@@H](O)C[C@@H](O)CC(=O)O[C@H]1C)C[C@H](O)[C@H]2C(=O)O | Leishmania braziliensis | MTT | 24 h | 22 µM
CC(C)(C)CC(C)(C)Nc1c(-c2cccc([N+](=O)[O-])c2)nc2ncccn12 | Leishmania amazonensis | MTT | 72 h | > 100 µM
COc1ccc(Sc2ccccc2)c(OC)c1OC | Leishmania braziliensis | MTT |  | 14 µM
CCCCCCCCCCCCCCCCOP(=O)([O-])OCC[N+](C)(C)C | Leishmania amazonensis | MTT | 72 h | 15.1 µM
Oc1ccc(/C=C/c2cc(O)cc(O)c2)cc1 | Leishmania amazonensis | MTT | 72 h | 97.9 µM
C=C1C[C@@]23CC[C@H]4[C@@](C)(CCC[C@@]4(C)C(=O)O)[C@@H]2CC[C@@H]1C3 | Leishmania amazonensis |  | 72 h | 28 mg/L
CC(C)(C)CC(C)(C)Nc1c(-c2ccc(-c3ccccc3)cc2)nc2ncccn12 | Leishmania amazonensis | MTT | 72 h | 31.1 µM
COc1cc(O)c(CC=C(C)C)c(O)c1C(=O)/C=C/c1ccc(O)cc1 | Leishmania amazonensis | MTT | 72 h | 47.2 µM
CCCCCCCCc1nc2ncccn2c1NC(C)(C)CC(C)(C)C | Leishmania amazonensis | MTT | 72 h | 40.6 µM
C=C1CC[C@@H]2[C@](C)(CCC[C@@]2(C)C(=O)O)[C@H]1CCc1ccoc1 | Leishmania amazonensis |  | 72 h | 35 mg/L
